Experimental data reported in ChEMBL document CHEMBL2163288, “Design and characterization of a selenium-containing inhibitor of activated thrombin-activatable fibrinolysis inhibitor (TAFIa), a zinc-containing metalloprotease” (J Med Chem, 2012).
Calls of active or inactive are those of the source. The rule behind the calls is not given here.

Columns and labels:
[1] = molecular target: T1, Carboxypeptidase B2 (Homo sapiens) (UniProt Q96IY4); experiment: Inhibition of human activated TAFI using Hip-Arg as substrate at 10 uM incubated for 10 mins prior to substrate addition measured after 30 mins by spectrophotometric analysis
T1 sequence (whole entry): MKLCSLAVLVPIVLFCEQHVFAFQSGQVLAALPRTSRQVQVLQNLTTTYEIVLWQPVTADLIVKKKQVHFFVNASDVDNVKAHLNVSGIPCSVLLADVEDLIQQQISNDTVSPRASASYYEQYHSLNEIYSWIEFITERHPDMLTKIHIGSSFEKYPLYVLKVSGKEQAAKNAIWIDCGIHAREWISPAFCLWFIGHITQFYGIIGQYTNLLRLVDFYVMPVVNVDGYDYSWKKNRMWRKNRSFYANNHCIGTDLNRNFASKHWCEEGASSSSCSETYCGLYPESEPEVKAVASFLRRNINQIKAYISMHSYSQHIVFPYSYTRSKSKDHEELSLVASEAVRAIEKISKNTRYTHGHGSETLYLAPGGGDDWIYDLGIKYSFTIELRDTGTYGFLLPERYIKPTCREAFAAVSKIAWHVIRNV
Method in brief: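 Plasma-purified human TAFI activated with thrombomodulin (25 °C, 3 min), then thrombin (25 °C, 30 min). TAFIa (20 U/L) preincubated with compound at 25 °C for 10 min. Hip-Arg substrate (3.2 mM stock) added in 0.1 M Tris-HCl pH 7.6 with or without 10 μM DTT, 30 min at 25 °C. Stopped with PIPES/Tween 20; cyanuric acid colour read at 405 nm; IC50 from sigmoidal curves.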

[2] = Inhibition of human carboxypeptidase N using Hip-Lys as substrate incubated for 10 mins prior to substrate addition measured after 30 mins by spectrophotometric analysis
Method in brief: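 Human plasma CPN (50 U/L) preincubated with compound at 37 °C for 10 min, then Hip-Lys (3.2 mM stock) added in 0.1 M Tris-HCl pH 7.6 (±10 μM DTT) for 30 min at 37 °C. Stopped with PIPES/Tween 20 buffer; cyanuric acid colour read at 405 nm; IC50 from sigmoidal inhibition curves.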

Carboxypeptidase B2 [3] = molecular target: T2, Carboxypeptidase B2 (Homo sapiens, UniProt Q96IY4); experiment: Inhibition of human activated TAFI using Hip-Arg as substrate incubated for 10 mins prior to substrate addition measured after 30 mins by spectrophotometric analysis
T2 sequence (Q96IY4 whole entry): T1 sequence (whole entry)
Method in brief: (§1)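 TAFI purified from human plasma, pre-mixed with 300 ng/mL thrombomodulin (25 °C, 3 min), then activated with 3 U/mL thrombin (25 °C, 30 min). 20 U/L TAFIa preincubated with compounds for 10 min at 25 °C. Hip-Arg (3.2 mM stock) in 0.1 M Tris pH 7.6, with or without 10 μM DTT final, for 30 min at 25 °C. Stopped with PIPES/Tween 20, cyanuric acid colour read at A405. IC50 taken from sigmoidal curves.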

Carboxypeptidase B [4] = molecular target: T3, Carboxypeptidase B (Sus scrofa, UniProt P09955); experiment: Inhibition of pig pancreatic carboxypeptidase B using Hip-Arg as substrate incubated for 10 mins prior to substrate addition measured after 30 mins by spectrophotometric analysis in presence of dithiothreitol
T3 sequence (P09955 whole entry): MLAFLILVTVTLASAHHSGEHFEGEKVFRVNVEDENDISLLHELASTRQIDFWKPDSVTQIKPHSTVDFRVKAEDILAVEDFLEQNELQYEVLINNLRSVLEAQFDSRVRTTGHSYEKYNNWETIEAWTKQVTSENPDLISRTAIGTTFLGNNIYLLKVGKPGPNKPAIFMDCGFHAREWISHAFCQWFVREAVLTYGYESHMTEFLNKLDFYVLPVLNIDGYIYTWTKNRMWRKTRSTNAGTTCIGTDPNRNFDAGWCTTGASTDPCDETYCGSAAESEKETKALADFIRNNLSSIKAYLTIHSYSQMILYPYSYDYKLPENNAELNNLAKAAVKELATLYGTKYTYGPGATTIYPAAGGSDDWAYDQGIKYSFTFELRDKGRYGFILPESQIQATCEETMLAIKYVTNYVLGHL
Method in brief: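 Porcine pancreatic CPB at 20 U/L preincubated with compounds for 10 min at 25 °C. Then Hip-Arg (3.2 mM stock) in 0.1 M Tris pH 7.6 with 10 μM DTT final, for 30 min at 25 °C. Stopped with PIPES/Tween 20, cyanuric acid colour, absorbance at 405 nm. IC50 from sigmoidal inhibition curves.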

[5] = Inhibition of human carboxypeptidase N using Hip-Lys as substrate incubated for 10 mins prior to substrate addition measured after 30 mins by spectrophotometric analysis in presence of dithiothreitol
Method in brief: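 Human plasma carboxypeptidase N at 50 U/L preincubated with compounds for 10 min at 37 °C. Then Hip-Lys (3.2 mM stock) in 0.1 M Tris pH 7.6 buffer with DTT, for 30 min at 37 °C. Stopped with PIPES/Tween 20, cyanuric acid colour, A405. IC50 from sigmoidal inhibition curves.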

Carboxypeptidase B2 [6] = molecular target: T2, Carboxypeptidase B2; experiment: Inhibition of human activated TAFI using Hip-Arg as substrate incubated for 10 mins prior to substrate addition measured after 30 mins by spectrophotometric analysis in presence of dithiothreitol; method in brief: as §1
Carboxypeptidase B [7] = molecular target: T3, Carboxypeptidase B; experiment: Inhibition of pig pancreatic carboxypeptidase B using Hip-Arg as substrate incubated for 10 mins prior to substrate addition measured after 30 mins by spectrophotometric analysis
Homo sapiens = species on record: Homo sapiens; experiment: Selectivity ratio of IC50 for human carboxypeptidase N to IC50 for human activated TAFI
[8] = Selectivity ratio of IC50 for pig pancreatic carboxypeptidase B to IC50 for human activated TAFI

Row | inhibition [1] | Ratio IC50 (Homo sapiens) | Structure (SMILES) | IC50 [2] | IC50 (Carboxypeptidase B2 [3]) | IC50 (Carboxypeptidase B [4]) | IC50 [5] | IC50 (Carboxypeptidase B2 [6]) | IC50 (Carboxypeptidase B [7]) | Ratio IC50 [8]
1 | inactive | – | O[C@@H](CS)[C@@H](O)CS | – | – | – | – | – | – | –
2 | – | – | CCC(=O)[Se]CC(CCCCCN)C(=O)O (stereo not given) | 2 µM | 0.76 µM | 0.0011 µM | 0.018 µM | 1.1 nM | 1.9 µM | –
3 | – | – | NCCCCCC(C[Se][Se]CC(CCCCCN)C(=O)O)C(=O)O (stereo not given) | > 3800 µM | > 3800 µM | 0.0011 µM | 0.0086 µM | 2 nM | 110 µM | –
4 | – | – | CCOC(=O)C(CCCCCN)CSC(C)=O (stereo not given) | > 3800 µM | 310 µM | – | – | – | 19 µM | –
5 | – | 40 | CC(=O)SCC(CCCCCN)C(=O)O (stereo not given) | 160 µM | 3.8 µM | – | – | – | 1.4 µM | –
6 | – | – | Nc1ncc(CC(C[Se][Se]CC(Cc2cnc(N)c(Cl)c2)C(=O)O)C(=O)O)cc1Cl (stereo not given) | > 3800 µM | 3.3 µM | 0.0015 µM | > 3800 µM | 0.025 nM | 370 µM | 3
7 | – | 0.4 | CCOC(=O)C(CS)CCCCCN (stereo not given) | 25 µM | 62 µM | – | – | – | 260 µM | –
8 | – | – | NCCCCCC(C[Se]C(=O)CCCc1ccccc1)C(=O)O (stereo not given) | 6 µM | 1.6 µM | 0.0032 µM | 0.016 µM | 4.1 nM | 1.5 µM | –
9 | – | – | CCOC(=O)C(C[Se]C(=O)CC)Cc1cnc(N)c(Cl)c1 (stereo not given) | > 3800 µM | > 3800 µM | 130 µM | > 3800 µM | 2600 nM | > 3800 µM | 3
10 | – | – | CCOC(=O)C(C[Se]C(=O)CC)Cc1ccc(N)nc1 (stereo not given) | 15 µM | 180 µM | 2.5 µM | 1.7 µM | 890 nM | > 3800 µM | 3
11 | – | – | CC(C)[C@H](NC(=O)CCc1ccccc1)P(=O)(O)C[C@@H](CCCCCN)C(=O)O | 6.7 µM | 0.0055 µM | – | – | – | 0.0049 µM | –
12 | – | – | Nc1ccc(CC(C[Se][Se]CC(Cc2ccc(N)nc2)C(=O)O)C(=O)O)cn1 (stereo not given) | 4.2 µM | 0.2 µM | 0.00019 µM | 0.00029 µM | 0.0022 nM | 0.28 µM | 3
13 | – | – | CCOC(=O)C(CCCCCN)C[Se]C(=O)CC (stereo not given) | 14 µM | 1.4 µM | 0.033 µM | 0.16 µM | 30 nM | 910 µM | –
14 | – | – | NCCCCCC(C[Se]C(=O)CCc1ccccc1)C(=O)O (stereo not given) | 1.7 µM | 2 µM | 0.0032 µM | 0.014 µM | 5.3 nM | 1.4 µM | –
15 | – | – | NCCCCCC(CS)C(=O)O (stereo not given) | 1.4 µM | 0.034 µM | – | – | – | – | –
